Broadly, the AUC is concentration integrated over time.

SMILES strings stand for the structures. Some results are limits rather than exact numbers.

Series [1] in a line: AUC was measured from the graph plotted against blood plasma concentration and time at the dose of 150 uMol/kg,. It is filed as ADME.
The subject of series [2] is Rattus norvegicus. The series is described as follows: In vivo percentage efficacy, measured as ability to decrease blood glucose percentage after 11.25 days. It is filed as functional. More on the design: concentration or dose not given beside the values. The essentials: (§1)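 Rats (250-300 g) on high-fat purified diet, made diabetic by 40 mg/kg streptozotocin iv (tail vein) 3 days into diet. Selected by glucose criteria, including an oral glucose load (1.35 g/kg dextrose) after an 18 h fast. Dosed orally once daily at 70 µmol/kg in CMC for 11 days. Blood glucose taken 6 h post-dose (food removed). % efficacy: 100% = normalization to 60 mg/dL.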

The nature of series [3]: AUC was measured from the graph plotted against blood plasma concentration and time at the dose of 300 uMol/kg,. The series is classed as ADME.
Series [4] relates to Rattus norvegicus. The series is described as follows: Ketone levels were determined in an acute in vivo study for inhibition of gluconeogenesis in normal male Sprague-Dawley rats. The series is classed as functional. More on the design: concentration or dose not given beside the values. The essentials:
(§2)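 Normal male Sprague-Dawley rats (200-300 g) fasted 18 h; five per group given compound by oral gavage at 100 µmol/kg in carboxymethylcellulose vehicle or vehicle alone. At 3 h, cardiac-puncture blood under brief CO₂ anesthesia; serum β-hydroxybutyrate (ketones) and glucose expressed as % of control; Student's t-test.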

Series [5] relates to Rattus norvegicus. In words: Glucose levels were determined in an acute in vivo study for inhibition of gluconeogenesis in normal male Sprague-Dawley rats. The series is classed as functional. More on the design: concentration or dose not given beside the values. The essentials: as §2
The test system of series [6] is Rattus norvegicus. In words: In vivo percentage efficacy, measured as ability to decrease blood glucose percentage after 8.25 days in rats. More on the design: concentration or dose not given beside the values. It is filed as functional. The essentials:
as §1

Series [7] can be described thus: AUC was measured from the graph plotted against blood plasma concentration and time at the dose of 700 uMol/kg,. It is filed as ADME.
Series [8] concerns Rattus norvegicus. The series is described as follows: In vivo percentage efficacy, measured as ability to decrease blood glucose percentage after 8.25 days. It is filed as functional. Also noted: concentration or dose not given beside the values. The essentials:
as §1

In series [9] the test system is Rattus norvegicus. In words: Testes weight (treated)/body weight(treated)]/[testes weight(control)/body weight(control)] x 100 at a dose of 700 umol/kg/day. It is filed as functional.
Series [10] is described as follows: AUC was measured from the graph plotted against blood plasma concentration and time at the dose of 150 uMol/kg.
For series [11], the system named is Rattus norvegicus. The series is described as follows: Testes weight (treated)/body weight(treated)]/[testes weight(control)/body weight(control)] x 100 at a dose of 350 umol/kg/day. The series is classed as functional.
Series [12] has as its system Rattus norvegicus. The series is described as follows: In vivo percentage efficacy was measured as ability to decrease blood glucose percentage after 11.25 days in rats. It is filed as functional. The essentials:
as §1

Series [13] can be described thus: AUC was measured from the graph plotted against blood plasma concentration and time at the dose of 300 uMol/kg. It is filed as ADME, cell-free.
Series [14] deals with Rattus norvegicus. The series is described as follows: Testes weight (treated)/body weight(treated)]/[testes weight(control)/body weight(control)] x 100 at a dose of 700 uM/kg/day. The series is classed as functional.

Consider `CC(C)(C)C(=O)c1ccc(C(=O)O/C(=N\OCC(=O)O)c2ccc(C(=O)C(C)(C)C)cc2)cc1`, for which the AUC was determined as 1000 µg·h/mL in [1] and 2030 µg·h/mL in series [3]. Also, the figures for the Efficacy in the series with Rattus norvegicus [2] and with Rattus norvegicus [6] were less than 102% and less than 90%, respectively. Moreover, the “Serum ketone level, % of control” value in the series on Rattus norvegicus [4] is less than 19%. In the series with Rattus norvegicus [5], this molecule showed a Control of less than 63%.

Take `CC(C)O/N=C(\OC(=O)c1ccc(C(=O)C(C)(C)C)cc1)c1ccc(C(=O)C(C)(C)C)cc1`: the AUC in [1] amounted to 94 µg·h/mL; in series [3], 155 µg·h/mL. The Efficacy in the series on Rattus norvegicus [2] is recorded as less than 98%; with Rattus norvegicus [6], less than 80%. Also, the “Serum ketone level, % of control” value in the series with Rattus norvegicus [4] was less than 41%. The same molecule gave a Control in the series on Rattus norvegicus [5] of 94%.

On to `Cc1ccc(C2(C(C)(C)C)OCCO2)cc1`, for which the results for the AUC in series [7] and in series [10] were 3560 µg·h/mL and 1510 µg·h/mL, respectively. The Efficacy was less than 64% in the series with Rattus norvegicus [2] and less than 52% with Rattus norvegicus [8]. The Control is reported as less than 52% in the series with Rattus norvegicus [9] and less than 58% in the series on Rattus norvegicus [5]. Besides, in the series on Rattus norvegicus [4], the “Serum ketone level, % of control” value was less than 12%.

Molecule `CC(C)(C)C(=O)c1ccc(C(N)=O)cc1` displayed a Control in the series on Rattus norvegicus [9] of less than 48%.

Take `CC(C)(C)[C@@H](O)c1ccc(C(=O)O)cc1`: the Control in the series on Rattus norvegicus [11] is on record as less than 59%; in the series with Rattus norvegicus [5], less than 42%. The Efficacy is listed as less than 63% with Rattus norvegicus [12] and less than 64% in the series with Rattus norvegicus [6]. Also, in the series with Rattus norvegicus [4], the “Serum ketone level, % of control” value is on record as less than 23%.

Consider `CC(C)(C)C(O)c1ccc(C(=O)O)cc1` (centres undefined), for which the Control in the series on Rattus norvegicus [11] was less than 74%; with Rattus norvegicus [5], less than 50%.

In turn, `CC(C)(C)C(=O)c1ccc(C2=N[C@@H](Cc3ccccc3)C(=O)O2)cc1` yielded an AUC in series [3] of 413 µg·h/mL. Also, the “Serum ketone level, % of control” value with Rattus norvegicus [4] is reported as less than 21%. This molecule came in with a Control with Rattus norvegicus [5] of less than 90%.

Consider `CC(C)(C)C(=O)c1ccc(C(=O)O/C(=N\OCCO)c2ccc(C(=O)C(C)(C)C)cc2)cc1`, for which the AUC in series [1] is 122 µg·h/mL; in [3], 565 µg·h/mL. The Efficacy in the series with Rattus norvegicus [2] and in the series on Rattus norvegicus [6] was less than 92% throughout. In addition, the “Serum ketone level, % of control” value with Rattus norvegicus [4] is listed as less than 15%. This molecule registered a Control in the series on Rattus norvegicus [5] of 98%.

The molecule `CC(C)(C)C(=O)c1ccc(C(=O)O)cc1` yielded a Control with Rattus norvegicus [9] of less than 47%.

`CC(C)(C)C(=O)c1ccc(C2=NCCO2)cc1` had an area under the curve (AUC) in series [3] of 886 µg·h/mL. Further, in the series on Rattus norvegicus [4], the “Serum ketone level, % of control” value is reported as less than 20%. Besides, the Control in the series with Rattus norvegicus [5] is less than 74%.

On to `CC(C)(C)C(=O)c1ccc(C(=O)N(CC(=O)O)C(=O)c2ccc(C(=O)C(C)(C)C)cc2)cc1`, for which the Efficacy with Rattus norvegicus [2] is on record as less than 47%; with Rattus norvegicus [8] it was less than 53%. The same molecule came in with an exposure (AUC) in [3] of 1080 µg·h/mL. The “Serum ketone level, % of control” value in the series with Rattus norvegicus [4] is reported as less than 6%. Moreover, the Control in the series with Rattus norvegicus [5] is less than 56%.

In turn, `CC(C)(C)C(=O)c1ccc(C(=O)N(C(=O)c2ccc(C(=O)C(C)(C)C)cc2)C(=O)c2cccnc2)cc1` gave an AUC in series [13] of 64 µg·h/mL. Further, the results for the Efficacy with Rattus norvegicus [2] and in the series on Rattus norvegicus [8] were less than 74% and less than 73%, respectively. Besides, the Control in the series on Rattus norvegicus [11] and in the series with Rattus norvegicus [5] was 95% in each case. For the same molecule, the “Serum ketone level, % of control” value in the series with Rattus norvegicus [4] is less than 46%.

With `CC1(C)COC(c2ccc(C(=O)O)cc2)(C(C)(C)C)OC1`, the AUC in series [3] turned out to be 263 µg·h/mL. The “Serum ketone level, % of control” value in the series with Rattus norvegicus [4] is recorded as less than 18%. Besides, in the series on Rattus norvegicus [5], the Control was 105%.

With `CC(C)(C)C(=O)c1ccc(C(=O)N[C@@H](Cc2ccccc2)C(=O)O)cc1`, the AUC in series [7] came to 2930 µg·h/mL; in series [3], 964 µg·h/mL. In addition, the “Serum ketone level, % of control” value in the series on Rattus norvegicus [4] is less than 4%.

For the molecule `CC(C)(C)[C@H](O)c1ccc(C(=O)O)cc1`, the figures for the Control with Rattus norvegicus [11] and in the series on Rattus norvegicus [5] were less than 62% and 94%, respectively. Also, the “Serum ketone level, % of control” value in the series with Rattus norvegicus [4] is listed as less than 80%.

Turning to `CC(C)(C)C(=O)c1ccc(C(=O)NC(=O)c2ccc(F)cc2)cc1`, the exposure (AUC) was found to be 2570 µg·h/mL in series [7] and 588 µg·h/mL in [3]. Moreover, the values for the Efficacy in the series on Rattus norvegicus [2] and in the series with Rattus norvegicus [8] were less than 54% and less than 57%, respectively. In addition, the Control in the series on Rattus norvegicus [9] was less than 63%; with Rattus norvegicus [5], less than 65%. Further, the “Serum ketone level, % of control” value in the series with Rattus norvegicus [4] is less than 13%.

As to `CO/N=C(\OC(=O)c1ccc(C(=O)C(C)(C)C)cc1)c1ccc(C(=O)C(C)(C)C)cc1`, the results for the AUC in series [7] and in series [3] were 325 µg·h/mL and 85 µg·h/mL, respectively. Moreover, the Efficacy was less than 59% in the series with Rattus norvegicus [2] and less than 64% with Rattus norvegicus [6]. Also, the “Serum ketone level, % of control” value in the series with Rattus norvegicus [4] is less than 30%. In addition, the Control came out at 98% with Rattus norvegicus [5] and 96% in the series on Rattus norvegicus [14].

In [13], `C=CCOC(c1ccc(C(=O)O)cc1)C(C)(C)C` (centres undefined) showed an AUC of 941 µg·h/mL. For the same molecule, the “Serum ketone level, % of control” value in the series on Rattus norvegicus [4] is listed as less than 29%. The Control in the series on Rattus norvegicus [5] came to 107%.

In turn, `CC(C)(C)C(=O)c1ccc(C(=O)O/C(=N\OCCCC(=O)O)c2ccc(C(=O)C(C)(C)C)cc2)cc1` yielded an area under the curve (AUC) in [3] of 1630 µg·h/mL. Besides, the “Serum ketone level, % of control” value in the series with Rattus norvegicus [4] is given as less than 15%. The Control with Rattus norvegicus [5] is less than 70%.

Consider `CC(C)(C)O/N=C(\OC(=O)c1ccc(C(=O)C(C)(C)C)cc1)c1ccc(C(=O)C(C)(C)C)cc1`, for which the Efficacy is reported as less than 98% in the series on Rattus norvegicus [2] and less than 80% in the series on Rattus norvegicus [6]. Moreover, the AUC in series [3] was determined as 55 µg·h/mL. In addition, in the series with Rattus norvegicus [4], the “Serum ketone level, % of control” value was less than 50%. The Control in the series on Rattus norvegicus [5] is less than 70%; in the series on Rattus norvegicus [14] it was 102%.

For `COCCO/N=C(\OC(=O)c1ccc(C(=O)C(C)(C)C)cc1)c1ccc(C(=O)C(C)(C)C)cc1`, the results for the Efficacy with Rattus norvegicus [2] and in the series with Rattus norvegicus [6] were less than 108% and less than 109%, respectively. Moreover, in series [3], the AUC is 1850 µg·h/mL. For the same molecule, in the series with Rattus norvegicus [4], the “Serum ketone level, % of control” value is recorded as less than 19%. Also, the Control in the series with Rattus norvegicus [5] was less than 49%.

Turning to `COC(c1ccc(C(=O)O)cc1)C(C)(C)C` (centres undefined), the Efficacy with Rattus norvegicus [2] is less than 59%; in the series on Rattus norvegicus [8], less than 23%. Also, the exposure (AUC) in series [3] worked out at 1020 µg·h/mL. In addition, the “Serum ketone level, % of control” value in the series with Rattus norvegicus [4] is given as less than 17%. In the series with Rattus norvegicus [5], the Control is given as less than 81%.

Take `CC(C)(C)C1(c2ccc(C(=O)O)cc2)OCCCO1`: the Efficacy with Rattus norvegicus [2] was less than 65%; with Rattus norvegicus [8] it was less than 41%. The AUC in [3] worked out at 1400 µg·h/mL. Further, the “Serum ketone level, % of control” value with Rattus norvegicus [4] was less than 15%. Besides, in the series with Rattus norvegicus [5], the Control is 111%.

Regarding `C=CCO/N=C(\OC(=O)c1ccc(C(=O)C(C)(C)C)cc1)c1ccc(C(=O)C(C)(C)C)cc1`, the Efficacy in the series with Rattus norvegicus [2] is less than 85%; with Rattus norvegicus [6] it was less than 53%. Moreover, the AUC in series [3] turned out to be 158 µg·h/mL. In addition, the “Serum ketone level, % of control” value with Rattus norvegicus [4] is reported as less than 43%. Also, the Control in the series with Rattus norvegicus [5] is recorded as 105%.

Turning to `CC(C)(C)C(=O)c1ccc(C(=O)NC(=O)c2ccc(C(=O)C(C)(C)C)cc2)cc1`, the area under the curve (AUC) in [7] came to 2670 µg·h/mL; in series [3], 122 µg·h/mL. The Control with Rattus norvegicus [9] is listed as 101%; in the series on Rattus norvegicus [5], 92%. Also, the “Serum ketone level, % of control” value with Rattus norvegicus [4] was less than 21%.

The molecule `CO/N=C(\OC(=O)c1ccc([C@@H](O)C(C)(C)C)cc1)c1ccc([C@H](O)C(C)(C)C)cc1` (relative stereo) displayed an AUC in series [3] of 2370 µg·h/mL. Besides, the “Serum ketone level, % of control” value in the series with Rattus norvegicus [4] is given as less than 17%. Further, the Control in the series with Rattus norvegicus [5] is listed as less than 61%.

(Values after ChEMBL document CHEMBL1132198, “Hypoglycemic prodrugs of 4-(2,2-dimethyl-1-oxopropyl)benzoic acid” (J Med Chem, 1999).)
